Experiments:
[1] = target: Ribosomal protein S6 kinase alpha-2 (Homo sapiens) (UniProt Q15349); assay: Binding affinity to wild-type human partial length C-terminal RSK3 kinase domain 2 (V403 to K700 residues) expressed in bacterial expression system assessed as residual binding level at 1 uM by Kinomescan method relative to control
[2] = target: Mitogen-activated protein kinase 4 (Homo sapiens) (UniProt P31152); assay: Binding affinity to wild-type human partial length ERK4 (M1 to L365 residues) expressed in bacterial expression system assessed as residual binding level at 1 uM by Kinomescan method relative to control
[3] = target: LIM domain kinase 1 (Homo sapiens) (UniProt P53667); assay: Binding affinity to wild-type human full length LIMK1 (M1 to D647 residues) expressed in bacterial expression system assessed as residual binding level at 1 uM by Kinomescan method relative to control
Procedure, shortened: (§1)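 Active-site-directed KinomeScan competition binding panel covering 468 kinases, compound tested at 1 μM. Each readout is the kinase signal remaining with compound, expressed as a percentage of the DMSO control. […]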

[4] = target: Phosphatidylinositol 4,5-bisphosphate 3-kinase catalytic subunit beta isoform (Homo sapiens) (UniProt P42338); assay: Binding affinity to wild-type human partial length PIK3CB (P118 to S1070 residues) expressed in mammalian expression system assessed as residual binding level at 1 uM by Kinomescan method relative to control
[5] = system: ALK tyrosine kinase receptor (Homo sapiens), Q9UM73 [L1196M]; assay: Binding affinity to wild-type human partial length ALK L1196M mutant (I1088 to E1409 residues) expressed in mammalian expression system assessed as residual binding level at 1 uM by Kinomescan method relative to control
ALK tyrosine kinase receptor (Homo sapiens), Q9UM73 [L1196M], sequence (Q9UM73 whole entry L1196M, looked up, the tested form may be a part): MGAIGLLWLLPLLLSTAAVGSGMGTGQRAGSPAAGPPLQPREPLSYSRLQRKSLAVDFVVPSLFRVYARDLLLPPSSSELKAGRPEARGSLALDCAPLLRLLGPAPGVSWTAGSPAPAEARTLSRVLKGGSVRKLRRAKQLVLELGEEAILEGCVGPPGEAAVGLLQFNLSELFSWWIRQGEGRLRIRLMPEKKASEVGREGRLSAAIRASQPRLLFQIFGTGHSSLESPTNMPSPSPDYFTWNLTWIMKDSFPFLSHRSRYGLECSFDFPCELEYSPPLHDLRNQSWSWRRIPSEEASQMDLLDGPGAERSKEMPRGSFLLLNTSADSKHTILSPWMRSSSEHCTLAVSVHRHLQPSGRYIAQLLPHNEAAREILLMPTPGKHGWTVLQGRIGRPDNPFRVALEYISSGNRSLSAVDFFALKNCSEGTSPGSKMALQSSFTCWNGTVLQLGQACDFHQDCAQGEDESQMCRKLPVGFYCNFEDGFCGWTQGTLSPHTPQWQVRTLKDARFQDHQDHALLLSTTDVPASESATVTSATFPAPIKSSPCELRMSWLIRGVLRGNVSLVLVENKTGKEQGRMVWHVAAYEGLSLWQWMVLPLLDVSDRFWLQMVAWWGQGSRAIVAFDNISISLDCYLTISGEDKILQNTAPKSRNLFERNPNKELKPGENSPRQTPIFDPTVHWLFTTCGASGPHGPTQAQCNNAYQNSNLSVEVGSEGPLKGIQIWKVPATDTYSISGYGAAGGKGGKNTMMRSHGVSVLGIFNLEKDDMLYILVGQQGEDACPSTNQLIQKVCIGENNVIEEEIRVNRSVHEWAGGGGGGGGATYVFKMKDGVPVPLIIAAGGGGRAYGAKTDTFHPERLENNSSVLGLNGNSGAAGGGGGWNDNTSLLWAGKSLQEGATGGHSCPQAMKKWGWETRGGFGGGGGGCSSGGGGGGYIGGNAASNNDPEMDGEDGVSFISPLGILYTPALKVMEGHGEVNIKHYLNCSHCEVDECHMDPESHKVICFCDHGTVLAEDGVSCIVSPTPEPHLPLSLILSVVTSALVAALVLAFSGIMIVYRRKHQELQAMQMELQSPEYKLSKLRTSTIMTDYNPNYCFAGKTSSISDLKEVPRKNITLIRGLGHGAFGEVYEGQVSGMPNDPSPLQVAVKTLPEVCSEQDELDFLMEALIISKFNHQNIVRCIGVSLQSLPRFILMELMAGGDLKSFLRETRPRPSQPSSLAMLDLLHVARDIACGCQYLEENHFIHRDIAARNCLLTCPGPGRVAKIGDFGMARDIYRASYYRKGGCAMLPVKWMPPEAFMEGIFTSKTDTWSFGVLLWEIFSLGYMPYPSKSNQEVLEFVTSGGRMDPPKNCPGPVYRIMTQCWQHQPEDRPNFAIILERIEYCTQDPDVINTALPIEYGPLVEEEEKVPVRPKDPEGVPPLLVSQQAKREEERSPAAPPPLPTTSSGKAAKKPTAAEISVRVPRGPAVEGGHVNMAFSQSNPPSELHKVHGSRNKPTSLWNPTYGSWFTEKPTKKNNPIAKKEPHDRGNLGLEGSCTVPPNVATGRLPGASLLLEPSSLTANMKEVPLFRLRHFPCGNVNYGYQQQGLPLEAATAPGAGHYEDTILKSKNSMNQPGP

[6] = system: Tyrosine-protein kinase ABL1 (Homo sapiens), P00519 [F317I]; assay: Binding affinity to human phosphorylated ABL1 F317I mutant (S229 to K512 residues) expressed in mammalian expression system assessed as residual binding level at 1 uM by Kinomescan method relative to control
Procedure, shortened: (§2)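 KinomeScan active site-directed competition binding panel (468 kinases), compound tested at 1 μM. Result expressed as remaining kinase signal versus DMSO control (percent of control).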

[7] = target: Mitogen-activated protein kinase kinase kinase 14 (Homo sapiens) (UniProt Q99558); assay: Binding affinity to wild-type human partial length NIK (L318 to P947 residues) expressed in mammalian expression system assessed as residual binding level at 1 uM by Kinomescan method relative to control
[8] = system: Mast/stem cell growth factor receptor Kit (Homo sapiens), P10721 [L576P]; assay: Binding affinity to human partial length KIT L576P mutant (Y545 to D952 residues) expressed in bacterial expression system assessed as residual binding level at 1 uM by Kinomescan method relative to control; procedure, shortened: as §2
[9] = target: Tyrosine-protein kinase HCK (Homo sapiens, UniProt P08631); assay: Binding affinity to wild-type human full length HCK (M22 to P526 residues) expressed in bacterial expression system assessed as residual binding level at 1 uM by Kinomescan method relative to control
Procedure, shortened: (§3)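 KinomeScan, an active site-directed competition binding panel of 468 kinases. The test compound was at 1 μM. The readout is remaining kinase binding as a percentage of the DMSO control. Scores above 35% were treated as weak binding and not listed.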

[10] = target: Cyclin-dependent kinase 5 (Homo sapiens) (UniProt Q00535); assay: Binding affinity to wild-type human full length CDK5 (M1 to P292 residues) expressed in bacterial expression system assessed as residual binding level at 1 uM by Kinomescan method relative to control; procedure, shortened: as §1
Cyclin-dependent kinase 5 (Homo sapiens), sequence (Q00535 whole entry, looked up, the tested form may be a part): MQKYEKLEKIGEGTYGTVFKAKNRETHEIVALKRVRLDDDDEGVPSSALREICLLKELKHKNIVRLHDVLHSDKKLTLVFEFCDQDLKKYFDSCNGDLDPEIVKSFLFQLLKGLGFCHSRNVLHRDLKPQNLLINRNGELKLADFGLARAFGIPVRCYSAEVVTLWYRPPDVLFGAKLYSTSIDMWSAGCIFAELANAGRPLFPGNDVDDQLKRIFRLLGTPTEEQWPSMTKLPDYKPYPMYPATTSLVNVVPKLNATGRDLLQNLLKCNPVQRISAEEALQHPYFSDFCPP

[11] = system: Receptor-type tyrosine-protein kinase FLT3 (Homo sapiens), P36888 [N841I]; assay: Binding affinity to human partial length FLT3 N841I mutant (V592 to Y969 residues) expressed in bacterial expression system assessed as residual binding level at 1 uM by Kinomescan method relative to control; procedure, shortened: as §2
[12] = target: Cyclin-dependent kinase 11B (Homo sapiens) (UniProt P21127); assay: Binding affinity to wild-type human partial length CDC2L1 (P353 to G692 residues) expressed in bacterial expression system assessed as residual binding level at 1 uM by Kinomescan method relative to control
[13] = target: Casein kinase I isoform gamma-2 (Homo sapiens) (UniProt P78368); assay: Binding affinity to wild-type human full length CSNK1G2 (M1 to K415 residues) expressed in bacterial expression system assessed as residual binding level at 1 uM by Kinomescan method relative to control; procedure, shortened: as §1
Casein kinase I isoform gamma-2 (Homo sapiens), sequence (P78368 whole entry, looked up, the tested form may be a part, canonical isoform): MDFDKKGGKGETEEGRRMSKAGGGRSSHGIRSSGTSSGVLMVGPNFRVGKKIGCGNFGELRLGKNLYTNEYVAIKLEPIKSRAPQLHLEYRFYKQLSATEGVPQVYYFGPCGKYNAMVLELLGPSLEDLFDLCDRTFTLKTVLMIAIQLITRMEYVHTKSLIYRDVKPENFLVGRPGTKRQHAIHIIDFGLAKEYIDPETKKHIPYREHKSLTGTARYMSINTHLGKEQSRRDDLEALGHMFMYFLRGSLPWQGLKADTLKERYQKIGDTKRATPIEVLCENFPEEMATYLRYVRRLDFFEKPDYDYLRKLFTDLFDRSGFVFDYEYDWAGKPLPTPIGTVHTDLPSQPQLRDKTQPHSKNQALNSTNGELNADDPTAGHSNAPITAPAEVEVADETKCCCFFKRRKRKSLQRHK

[14] = target: Aurora kinase B (Homo sapiens) (UniProt Q96GD4); assay: Binding affinity to wild-type human partial length AURKB (D25 to A303 residues) expressed in mammalian expression system assessed as residual binding level at 1 uM by Kinomescan method relative to control; procedure, shortened: as §3
Aurora kinase B (Homo sapiens), sequence (Q96GD4 whole entry, the tested form may be a part): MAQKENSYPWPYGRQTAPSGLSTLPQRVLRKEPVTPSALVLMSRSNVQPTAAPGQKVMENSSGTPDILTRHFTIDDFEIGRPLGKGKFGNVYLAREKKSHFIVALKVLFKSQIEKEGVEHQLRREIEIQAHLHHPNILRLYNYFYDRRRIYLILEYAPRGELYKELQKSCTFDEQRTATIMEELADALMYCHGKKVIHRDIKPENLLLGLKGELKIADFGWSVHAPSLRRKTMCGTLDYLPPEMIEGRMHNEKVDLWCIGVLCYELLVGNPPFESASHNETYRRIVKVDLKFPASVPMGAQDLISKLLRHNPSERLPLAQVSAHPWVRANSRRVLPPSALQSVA

[15] = target: Cyclin-dependent kinase 18 (Homo sapiens) (UniProt Q07002); assay: Binding affinity to wild-type human full length PCTK3 (M3 to F474 residues) expressed in bacterial expression system assessed as residual binding level at 1 uM by Kinomescan method relative to control; procedure, shortened: as §3
[16] = target: TRAF2 and NCK-interacting protein kinase (Homo sapiens) (UniProt Q9UKE5); assay: Binding affinity to wild-type human partial length TNIK (D4 to K311 residues) expressed in bacterial expression system assessed as residual binding level at 1 uM by Kinomescan method relative to control
TRAF2 and NCK-interacting protein kinase (Homo sapiens), sequence (Q9UKE5 whole entry, looked up, the tested form may be a part, canonical isoform): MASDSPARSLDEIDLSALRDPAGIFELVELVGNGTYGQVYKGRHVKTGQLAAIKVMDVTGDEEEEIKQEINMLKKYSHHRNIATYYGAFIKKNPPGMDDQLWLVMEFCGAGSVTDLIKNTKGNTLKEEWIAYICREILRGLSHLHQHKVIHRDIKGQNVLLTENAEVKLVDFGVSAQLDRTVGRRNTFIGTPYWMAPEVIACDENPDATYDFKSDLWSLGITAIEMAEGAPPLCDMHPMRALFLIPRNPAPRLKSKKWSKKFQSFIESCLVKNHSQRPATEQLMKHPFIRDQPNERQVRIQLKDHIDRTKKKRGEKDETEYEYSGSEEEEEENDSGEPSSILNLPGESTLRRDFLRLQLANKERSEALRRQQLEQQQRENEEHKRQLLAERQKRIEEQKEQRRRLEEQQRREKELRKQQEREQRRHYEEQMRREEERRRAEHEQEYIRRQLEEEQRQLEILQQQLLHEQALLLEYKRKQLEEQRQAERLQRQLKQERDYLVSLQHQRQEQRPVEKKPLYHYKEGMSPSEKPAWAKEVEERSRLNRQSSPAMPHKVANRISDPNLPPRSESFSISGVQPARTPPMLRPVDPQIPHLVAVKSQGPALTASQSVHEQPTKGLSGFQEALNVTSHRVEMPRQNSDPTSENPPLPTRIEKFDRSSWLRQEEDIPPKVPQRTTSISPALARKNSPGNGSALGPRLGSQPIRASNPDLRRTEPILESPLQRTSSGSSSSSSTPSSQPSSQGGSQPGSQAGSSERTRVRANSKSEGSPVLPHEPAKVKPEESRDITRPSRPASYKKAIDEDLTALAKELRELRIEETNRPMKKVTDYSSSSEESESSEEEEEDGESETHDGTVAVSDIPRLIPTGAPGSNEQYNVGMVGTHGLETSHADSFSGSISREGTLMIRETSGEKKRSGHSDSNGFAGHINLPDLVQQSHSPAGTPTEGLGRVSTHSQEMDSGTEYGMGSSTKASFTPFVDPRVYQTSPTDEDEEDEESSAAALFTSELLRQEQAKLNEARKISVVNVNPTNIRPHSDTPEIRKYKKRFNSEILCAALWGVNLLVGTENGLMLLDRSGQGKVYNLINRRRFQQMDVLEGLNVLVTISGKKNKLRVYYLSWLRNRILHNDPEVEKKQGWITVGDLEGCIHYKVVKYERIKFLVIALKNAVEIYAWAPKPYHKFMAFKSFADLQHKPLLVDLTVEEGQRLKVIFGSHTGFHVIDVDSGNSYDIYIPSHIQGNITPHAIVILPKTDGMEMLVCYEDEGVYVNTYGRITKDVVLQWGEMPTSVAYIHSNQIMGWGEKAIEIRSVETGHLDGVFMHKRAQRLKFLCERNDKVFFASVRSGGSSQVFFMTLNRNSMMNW

[17] = system: Phosphatidylinositol 4,5-bisphosphate 3-kinase catalytic subunit alpha isoform (Homo sapiens), P42336 [M1043I]; assay: Binding affinity to human partial length PIK3CA M1043I mutant (R108 to N1068 residues) expressed in mammalian expression system assessed as residual binding level at 1 uM by Kinomescan method relative to control; procedure, shortened: as §2
[18] = target: Ribosomal protein S6 kinase alpha-6 (Homo sapiens) (UniProt Q9UK32); assay: Binding affinity to wild-type human partial length C-terminal RSK4 kinase domain 2 (I401 to Y711 residues) expressed in bacterial expression system assessed as residual binding level at 1 uM by Kinomescan method relative to control; procedure, shortened: as §3
[19] = target: Activated CDC42 kinase 1 (Homo sapiens) (UniProt Q07912); assay: Binding affinity to wild-type human partial length TNK2 (S159 to D474 residues) expressed in bacterial expression system assessed as residual binding level at 1 uM by Kinomescan method relative to control
Procedure, shortened: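 Active site-directed competition binding panel (KinomeScan, 468 kinases). Test compound at 1 μM. Read-out is kinase binding remaining versus DMSO control, expressed as percent of control. Scores above 35% are treated as weak binding.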

[20] = target: Receptor tyrosine-protein kinase erbB-4 (Homo sapiens) (UniProt Q15303); assay: Binding affinity to wild-type human partial length ERBB4 (L690 to K994 residues) expressed in bacterial expression system assessed as residual binding level at 1 uM by Kinomescan method relative to control
Procedure, shortened: (§4)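 Active-site-directed competition binding panel of 468 kinases (KinomeScan), compound at 1 μM. The read-out is kinase remaining bound, given as a percentage of the DMSO control. […]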

[21] = target: Macrophage colony-stimulating factor 1 receptor (Homo sapiens) (UniProt P07333); assay: Binding affinity to wild-type human partial length CSF1R (I564 to S939 residues) expressed in bacterial expression system assessed as residual binding level at 1 uM by Kinomescan method relative to control; procedure, shortened: as §4

Ribosomal protein S6 kinase alpha-2 (Homo sapiens), sequence (Q15349 whole entry, the tested form may be a part): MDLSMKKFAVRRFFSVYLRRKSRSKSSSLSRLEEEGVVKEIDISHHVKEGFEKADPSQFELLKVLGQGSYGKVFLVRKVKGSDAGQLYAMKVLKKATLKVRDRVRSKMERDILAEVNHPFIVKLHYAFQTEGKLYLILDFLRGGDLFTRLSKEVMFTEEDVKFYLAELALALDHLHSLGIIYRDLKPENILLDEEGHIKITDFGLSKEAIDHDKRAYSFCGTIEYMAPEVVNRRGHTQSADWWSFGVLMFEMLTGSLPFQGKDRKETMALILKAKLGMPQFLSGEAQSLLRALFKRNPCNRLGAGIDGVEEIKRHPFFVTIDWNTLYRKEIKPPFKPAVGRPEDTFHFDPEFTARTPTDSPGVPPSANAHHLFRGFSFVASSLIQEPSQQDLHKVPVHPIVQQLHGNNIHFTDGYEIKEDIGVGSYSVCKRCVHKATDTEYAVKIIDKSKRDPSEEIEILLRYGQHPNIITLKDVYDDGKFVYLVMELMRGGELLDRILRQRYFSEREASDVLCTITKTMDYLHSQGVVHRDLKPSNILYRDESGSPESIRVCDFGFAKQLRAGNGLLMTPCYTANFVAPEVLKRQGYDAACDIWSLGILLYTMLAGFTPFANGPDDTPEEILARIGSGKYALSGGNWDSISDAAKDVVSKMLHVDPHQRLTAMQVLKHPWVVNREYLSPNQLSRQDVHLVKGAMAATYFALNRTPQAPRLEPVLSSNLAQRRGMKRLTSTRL

C=CC(=O)Nc1ccccc1Nc1nc(Nc2ccc(N3CCN(C)CC3)cc2)ncc1C(=O)Nc1c(C)cccc1Cl
Activity [1]: 100%
Activity [2]: 100%
Activity [3]: 100%
Activity [4]: 100%
Activity [5]: 90%
Activity [6]: 6.9%
Activity [7]: 100%
Activity [8]: 65%
Activity [9]: 0.8%
Activity [10]: 100%
Activity [11]: 100%
Activity [12]: 100%
Activity [13]: 100%
Activity [14]: 79%
Activity [15]: 98%
Activity [16]: 100%
Activity [17]: 100%
Activity [18]: 96%
Activity [19]: 81%
Activity [20]: 6.6%
Activity [21]: 7.3%
